Assay results: ChEMBL document CHEMBL4725346, “Syntheses and Evaluation of New Bisacridine Derivatives for Dual Binding of G-Quadruplex and i-Motif in Regulating Oncogene c-myc Expression” (J Med Chem, 2020)
Active and inactive are the calls of the source. No cut-off for these calls is given here.

How the values were obtained:
[1] = Stabilization of 5'-FAM/3'-TAMRA labeled hairpin DNA F10T (unknown origin) assessed as change in melting temperature at 5 uM by FRET assay
[2] = Stabilization of 5'-FAM/3'-TAMRA labeled c-myc promoter i-motif DNA FPy33T (unknown origin) assessed as change in melting temperature at 5 uM by FRET assay (reference value: 53.2 degreeC)
Outline: (§1)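 FRET melting of dual FAM/TAMRA-labelled FPy33T annealed in 1× BPES (30 mM potassium phosphate, 1 mM EDTA, 100 mM KCl), pH 5.5. Final 0.2 µM DNA with or without ligand. Excitation 470 nm, emission 530 nm, read every 1 °C over 37–99 °C. ΔTm taken against DNA alone.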

[3] = system: Quadruplex DNA; assay: Stabilization of 5'-FAM/3'-TAMRA labeled c-myc promoter G-quadruplex DNA FPu22T (unknown origin) assessed as change in melting temperature at 5 uM by FRET assay (reference value: 66.5 degreeC); type: nucleic-acid assay
Outline: (§2)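 FRET melting of dual FAM/TAMRA-labelled FPu22T annealed in 10 mM Tris-HCl pH 7.4 with KCl. Final 0.2 µM DNA with or without ligand. Excitation 470 nm, emission 530 nm, read every 1 °C over 37–99 °C on a real-time PCR cycler. ΔTm = Tm(DNA+ligand) − Tm(DNA).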

[4] = Binding affinity to 5'-biotin labeled c-myc promoter i-motif DNA Py33 (unknown origin) by surface plasmon resonance method
Outline: (§3)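 SPR: 5'-biotin DNA diluted to 1 μM and captured (1000 RU) on a sensor chip, with a blank cell as reference. Running buffers: Py33 in 20 mM MES pH 5.8, 100 mM KCl, 0.05% Tween-20; Pu27 and duplex in 50 mM Tris-HCl pH 7.4, 100 mM KCl. Six ligand concentrations serially diluted from DMSO stock. Association 260 s, dissociation 300 s at 25 °C; NaOH regeneration; blank sensorgrams subtracted.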

[5] = Stabilization of 5'-FAM/3'-TAMRA labeled hairpin DNA F10T (unknown origin) assessed as change in melting temperature at 1 uM by FRET assay (reference value: 59.1 degreeC)
[6] = system: Quadruplex DNA; assay: Binding affinity to c-myc promoter G-quadruplex/i-motif in human SiHa cells assessed as reduction in c-myc mRNA level at 1.25 uM incubated for 24 hrs by qRT-PCR analysis; type: cell-based; design: scale not given: the % may be the effect or the level left
Outline: (§4)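 SiHa cells at 0, 0.625, 1.25 and 2.5 μM for 24 h; DMSO control. Total RNA extracted with TRIzol. 1.5 μg RNA reverse-transcribed with oligo dT18 and M-MLV (42 °C 60 min). PCR of 30 cycles (95/58/72 °C), products run on 1.2% agarose. β-actin as internal control; three repeats.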

[7] = system: Huh-7; assay: Antiproliferative activity against human Huh-7 cells after 48 hrs by MTT assay; type: functional, cell-based; settings: Huh-7, 48 h
Outline: (§5)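 Cells seeded at 5.0×10^3 per well, pre-incubated 12 h at 37 °C, 5% CO2, then exposed to compounds for 48 h; DMSO-only control. MTT (2.5 mg/mL) added for 4 h, formazan dissolved in DMSO, absorbance at 570 nm. Each dose tested in triplicate; IC50 from percentage survival relative to negative control.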

[8] = target: Quadruplex DNA; assay: Binding affinity to 5'-biotin labeled c-myc promoter G-quadruplex DNA Pu27 (unknown origin) by surface plasmon resonance method; type: nucleic-acid assay; outline: as §3
[9] = system: Quadruplex DNA; assay: Stabilization of c-myc promoter G-quadruplex DNA Pu27 (unknown origin) assessed as effect on melting temperature at 5 uM by CD spectroscopy; type: nucleic-acid assay
Outline: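 CD melting: Pu27 diluted to 1 µM in 10 mM Tris-HCl, 5 mM KCl, pH 7.4, with or without ligand. Annealed at 95 °C for 5 min, slowly cooled, then heated at 1 °C/min while monitoring 260 nm. Tm obtained by curve fitting.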

[10] = system: A-375; assay: Antiproliferative activity against human A-375 cells after 48 hrs by MTT assay; type: functional, cell-based; settings: A-375, 48 h; outline: as §5
[11] = target: dsDNA; assay: Binding affinity to 5'-biotin labeled duplex DNA (unknown origin) by surface plasmon resonance method; type: nucleic-acid assay; outline: as §3
[12] = system: SiHa; assay: Antiproliferative activity against human SiHa cells after 48 hrs by MTT assay; type: functional, cell-based; outline: as §5
[13] = Stabilization of c-myc promoter i-motif DNA Py33 (unknown origin) assessed as effect on melting temperature at 5 uM by CD spectroscopy
Outline: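 CD melting: Py33 at 1 µM in 1× BPES pH 6.4, with or without ligand. Annealed at 95 °C for 5 min, slowly cooled, then heated at 1 °C/min while monitoring 260 nm. Tm obtained by curve fitting.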

[14] = system: Quadruplex DNA; assay: Binding affinity to c-myc promoter G-quadruplex/i-motif in human SiHa cells assessed as reduction in c-myc expression at 5 uM incubated for 24 hrs by Western blot analysis; type: cell-based; design: scale not given: the % may be the effect or the level left
[15] = system: A549; assay: Antiproliferative activity against human A549 cells after 48 hrs by MTT assay; type: functional, cell-based; settings: A549, 48 h; outline: as §5
[16] = system: Quadruplex DNA; assay: Stabilization of 5'-FAM/3'-TAMRA labeled c-myc promoter G-quadruplex DNA FPu22T (unknown origin) assessed as change in melting temperature at 1 uM by FRET assay (reference value: 66.5 degreeC); type: nucleic-acid assay; outline: as §2
[17] = system: Quadruplex DNA; assay: Binding affinity to c-myc wild-type promoter G-quadruplex/i-motif (unknown origin) expressed in human SiHa cells assessed as reduction in c-myc transcription by measuring decrease in ratio of renilla/firefly luciferase activity at 1/3 IC50 after 48 hrs by dual-luciferase reporter assay; type: cell-based
Outline: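 SiHa cells transfected with 200 ng psiCHECK2 plasmid carrying wild-type, mutant or deleted c-myc promoter. Compounds added 8 h after transfection, then incubated 48 h at 37 °C. Cells washed with ice-cold PBS; Renilla/firefly activity ratio read by dual-luciferase assay.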

[18] = system: Quadruplex DNA; assay: Binding affinity to c-myc promoter G-quadruplex/i-motif in human SiHa cells assessed as reduction in c-myc expression at 2.5 uM incubated for 24 hrs by Western blot analysis; type: cell-based; design: scale not given: the % may be the effect or the level left
Outline: (§6)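 SiHa cells treated 24 h at 0, 0.625, 1.25 and 2.5 μM, then lysed in buffer with 1 mM PMSF. Protein measured by BCA, equal loads run on 8% gel and blotted to PVDF. Probed with anti-c-MYC and anti-β-actin (loading control), HRP anti-rabbit secondary, chemiluminescence read-out.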

[19] = Stabilization of 5'-FAM/3'-TAMRA labeled c-myc promoter i-motif DNA FPy33T (unknown origin) assessed as change in melting temperature at 1 uM by FRET assay (reference value: 53.2 degreeC); outline: as §1
[20] = Drug uptake in human SiHa cells; type: ADME, cell-based
[21] = system: HeLa; assay: Antiproliferative activity against human Hela cells after 48 hrs by MTT assay; type: functional, cell-based; outline: as §5
[22] = system: Quadruplex DNA; assay: Binding affinity to c-myc promoter G-quadruplex/i-motif in human SiHa cells assessed as reduction in c-myc mRNA level incubated for 24 hrs by qRT-PCR analysis; type: cell-based; settings: dose microM 0.625-2.5, time 24.0 hrs; outline: as §4
[23] = system: Quadruplex DNA; assay: Stabilization of c-myc promoter G-quadruplex DNA Pu27 (unknown origin) in pH 7.4 Tris-HCl buffer by CD spectroscopy; type: nucleic-acid assay
Outline: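 Pu27 at 1 µM in 10 mM Tris-HCl pH 7.4, with or without ligand. Annealed at 95 °C for 5 min, cooled to room temperature, stored at 4 °C overnight. CD spectra taken in a 4 mm cuvette over 230–350 nm, three scans averaged, smoothed and buffer-baseline corrected.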

[24] = system: Quadruplex DNA; assay: Binding affinity to c-myc promoter G-quadruplex/i-motif in human SiHa cells assessed as reduction in c-myc mRNA level at 2.5 uM incubated for 24 hrs by qRT-PCR analysis; type: cell-based; design: scale not given: the % may be the effect or the level left; outline: as §4
[25] = system: Quadruplex DNA; assay: Binding affinity to c-myc promoter G-quadruplex/i-motif in human SiHa cells assessed as reduction in c-myc expression incubated for 24 hrs by Western blot analysis; type: cell-based; outline: as §6
[26] = system: HCT-116; assay: Antiproliferative activity against human HCT-116 cells after 48 hrs by MTT assay; type: functional, cell-based; settings: HCT-116, 48 h; outline: as §5
[27] = system: U2OS; assay: Antiproliferative activity against human U2OS cells after 48 hrs by MTT assay; type: functional, cell-based; outline: as §5
[28] = system: Quadruplex DNA; assay: Binding affinity to c-myc promoter G-quadruplex/i-motif in human SiHa cells assessed as reduction in c-myc mRNA level at 5 uM incubated for 24 hrs by qRT-PCR analysis; type: cell-based; design: scale not given: the % may be the effect or the level left
[29] = system: Quadruplex DNA; assay: Binding affinity to c-myc promoter G-quadruplex/i-motif in human SiHa cells assessed as reduction in c-myc expression at 1.25 uM incubated for 24 hrs by Western blot analysis; type: cell-based; design: scale not given: the % may be the effect or the level left; outline: as §6
[30] = system: ssDNA; assay: Binding affinity to 5'-biotin labeled single-stranded DNA Py33 (unknown origin) at <=50 uM by surface plasmon resonance method; type: nucleic-acid assay
[31] = Stabilization of c-myc promoter i-motif DNA Py33 (unknown origin) assessed as increase in slower migration band incubated overnight by silver staining based PAGE analysis
Outline: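 Py33 (3 µM) co-annealed with increasing ligand in 1× BPES pH 6.8 at 95 °C for 5 min, cooled, held at 4 °C overnight. Run on native 20% acrylamide in 1× TBE at 140 V for 5 h at 5 °C, then silver-stained.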

[32] = Stabilization of c-myc promoter i-motif DNA Py33 (unknown origin) assessed as decrease in negative peak intensity at pH 5.5 measured at 260 nanometer by CD spectroscopy
Outline: (§7)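 Py33 at 1 µM in 1× BPES pH 5.5 (pH 6.8 random-coil reference), with or without ligand. Annealed at 95 °C for 5 min, cooled, kept at 4 °C overnight. CD spectra in a 4 mm cuvette over 230–350 nm, three scans averaged, buffer-corrected; peaks followed at 288 and 260 nm.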

[33] = Stabilization of c-myc promoter i-motif DNA Py33 (unknown origin) assessed as reduction in appearance of random coil confirmation at pH 5.5 by CD spectroscopy; outline: as §7
[34] = Stabilization of c-myc promoter i-motif DNA Py33 (unknown origin) assessed as decrease in positive peak intensity at pH 5.5 measured at 288 nanometer by CD spectroscopy; outline: as §7

Row | SMILES | ΔTm [1] [°C] | ΔTm [2] [°C] | ΔTm [3] [°C] | Kd [4] [µM] | ΔTm [5] [°C] | IC50 [7] [µM] | Kd [8] [µM] | Activity [9] | IC50 [10] [µM] | Kd [11] [µM] | IC50 [12] [µM] | Activity [13] | IC50 [15] [µM] | ΔTm [16] [°C] | ΔTm [19] [°C] | Drug uptake [20] | IC50 [21] [µM] | IC50 [26] [µM] | IC50 [27] [µM] | also measured
1 | Cc1ccc2nc3ccc(C)cc3c(NCCNCCNc3c4cc(C)ccc4nc4ccc(C)cc34)c2c1 | 2.5 | 16 | 6.2 |  |  |  |  |  |  |  |  |  |  |  |  |  |  |  |  | 
2 | Cc1ccc2nc3ccc(C)cc3c(NCCOCCOCCNc3c4cc(C)ccc4nc4ccc(C)cc34)c2c1 |  |  |  | 26.2 | 2.3 | 1.95 | 3.6 | Active | 1.75 | 22.1 | 0.56 | inactive | 2.26 | 13.5 | 1 | Active | 1.36 | 2.12 | 1.23 | Activity [6]: 32.6%; Activity [14]: 62.3%; Activity [17]: Active; Activity [18]: 42.2%; Activity [22]: Dose-dependent effect; Activity [23]: Active; Activity [24]: 55.8%; Activity [25]: Dose-dependent effect; Activity [28]: 79.8%; Activity [29]: 25.3%
3 | Cc1ccc2nc3ccc(C)cc3c(NCCN(C)C)c2c1 | 6.8 | 10 | 8.3 |  | 4.1 |  |  |  |  | 13.1 |  |  |  | 6.2 | 2.7 |  |  |  |  | 
4 | c1ccc2c(NCCNCCNc3c4ccccc4nc4ccccc34)c3ccccc3nc2c1 |  |  |  | 12.3 | 2.5 | 20 | 4.7 |  | 6.85 | 6.5 | 12 |  | 9.79 | 15.2 | 0.7 |  | 13.8 | 11.1 | 5.48 | Activity [30]: inactive
5 | Cc1ccc2nc3ccc(C(=O)NCCCN(C)C)cc3c(NCCCNCCNCCCNc3c4cc(C)ccc4nc4ccc(C(=O)NCCCN(C)C)cc34)c2c1 |  |  |  | 1 | 2.8 |  | 2.7 | Active |  | 21.7 |  | Active |  | 17.1 | 24.3 | Not Active |  |  |  | Activity [31]: Dose-dependent effect; Activity [32]: Active; Activity [33]: Active; Activity [34]: Active
